Read-outs that look alike come from different tables or passages of the source. Values belong to the compound of their own block, whether it stands above or below them. Peptide text beside a SMILES is read from it.
Legend:
WDR5 = WDR5 (Homo sapiens, UniProt P61964); assay: Fluorescence-polarization; type: binding; conditions: for decrease in binding affinity to WDR5 (times) compared to ARA (Ac-ARA-NH2) / improvement in binding affinity to WDR5 (times more potent) compared to ARA (Ac-ARA-NH2): relative to ARA peptide; for weakening of binding to WDR5 (times) compared to Val and Abu at Ala1: relative to Val and Abu
[1] = target: MLL1 core complex (MLL1/WDR5/RbBP5/ASH2L) (Homo sapiens, UniProt P61964); assay: In vitro H3K4 histone methyltransferase; type: biochemical; conditions: for inhibition of MLL1 HMT activity, result in words: up to 400 μM
GAPDH = assay: qRT-PCR analysis of GAPDH; type: cell-based; conditions: 96 h, MLL1-AF9 transduced murine cells
Method in brief: (§1)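 Murine bone marrow cells transduced with MLL1-AF9 were exposed for 96 h to test compound (25 or 50 μM), a control compound (50 μM) or mock, all at 0.2% final DMSO. Total RNA was extracted (Trizol plus column kit) and cDNA made by random priming. SYBR real-time PCR used gene-specific primers for HoxA9, Meis1 and GAPDH. Expression is relative to mock after normalizing to GAPDH or total input RNA; unpaired t test versus mock.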

HoxA9 = assay: qRT-PCR analysis of HoxA9 expression in MLL1-AF9 transduced bone marrow cells; type: cell-based; conditions: 96 h, MLL1-AF9 transduced murine cells
Method in brief: as §1

KOPN8 cells = assay: Cell growth, CellTiter-Glo Luminescent Cell Viability Assay; type: cell-based; conditions: 7 days
Method in brief: (§2)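 Cells grown in RPMI 1640 with 10% FBS and penicillin-streptomycin at 37 °C, 5% CO2. Seeded at 5 × 10^5 cells per well and exposed to test compound or 0.2% DMSO vehicle for 7 days. Medium was changed and compound resupplied every 2 days. CellTiter-Glo reagent added, 2 min shaking to lyse, 10 min at room temperature, then luminescence read.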

K562 cells [2] = assay: Annexin V-propidium iodide apoptosis assay; type: cell-based; conditions: K562, up to 50 μM, 96 h
K562 cells [3] = assay: Cell growth, CellTiter-Glo Luminescent Cell Viability Assay; type: cell-based; conditions: 7 days
Method in brief: as §2

Meis-1 = assay: qRT-PCR analysis of Meis-1 expression in MLL1-AF9 transduced bone marrow cells; type: cell-based; conditions: 50 μM, 96 h, MLL1-AF9 transduced murine cells
Method in brief: as §1

MV4;11 cells [4] = assay: Annexin V-propidium iodide apoptosis assay; type: cell-based; conditions: MV4;11, 50 μM, 96 h
MV4;11 cells [5] = assay: Cell growth, CellTiter-Glo Luminescent Cell Viability Assay; type: cell-based; conditions: 7 days
Method in brief: as §2

improvement in binding affinity to WDR5 (times more potent) compared to ARA (Ac-ARA-NH2) (WDR5): 5
SMILES: CC(=O)N[C@@H](C)C(=O)N[C@@H](CCCNC(=N)N)C(=O)N[C@H](C(N)=O)C(C)C [Compound 3c] (Ac-Ala-Arg-Val-NH2)

decrease in binding affinity to WDR5 (times less potent) compared to 3c (WDR5; relative to 3c): 50
SMILES: CC(=O)N[C@H](C(=O)N[C@@H](CCCNC(=N)N)C(=O)N[C@H](C(N)=O)C(C)C)c1ccccc1 [Compound 4j]

times more potent than 3c in binding to WDR5 (WDR5; relative to 3c): 5
SMILES: CCC(CC)(NC(C)=O)C(=O)N[C@@H](CCCNC(=N)N)C(=O)N[C@H](C(N)=O)C(C)C [Compound 4f]

improvement in binding affinity to WDR5 (times more potent) compared to ARA (Ac-ARA-NH2) (WDR5): 20
SMILES: CC[C@H](NC(=O)[C@H](CCCNC(=N)N)NC(=O)[C@H](C)NC(C)=O)C(N)=O [Compound 3b]

decrease in binding affinity to WDR5 (times) compared to ARA (Ac-ARA-NH2) (WDR5): > 10
SMILES: CC(=O)N[C@@H](C)C(=O)N[C@@H](CCCNC(=N)N)C(=O)NCC(N)=O [Compound 3a] (Ac-Ala-Arg-Gly-NH2)

decrease in binding affinity to WDR5 (times) compared to ARA (Ac-ARA-NH2) (WDR5): 3
SMILES: CC(=O)N[C@@H](C)C(=O)N[C@@H](CCCNC(=N)N)C(=O)N[C@@H](CO)C(N)=O [Compound 3h] (Ac-Ala-Arg-Ser-NH2)

decrease in binding affinity to WDR5 (times less potent) compared to 3c (WDR5; relative to 3c): 15
SMILES: CC(=O)N[C@H](C(=O)N[C@@H](CCCNC(=N)N)C(=O)N[C@H](C(N)=O)C(C)C)C1CCCC1 [Compound 4i]

reduction of binding affinity to WDR5 (fold) compared to 3b (WDR5; relative to 3b): 3
improvement in binding affinity to WDR5 (times more potent) compared to ARA (Ac-ARA-NH2) (WDR5): 5
SMILES: CC(=O)N[C@@H](C)C(=O)N[C@@H](CCCNC(=N)N)C(=O)N[C@H](C(N)=O)[C@@H](C)O [Compound 3i] (Ac-Ala-Arg-Thr-NH2)

decrease in binding affinity to WDR5 (times) compared to ARA (Ac-ARA-NH2) (WDR5): > 100
SMILES: CC(=O)N[C@@H](C)C(=O)N[C@@H](CCCNC(=N)N)C(=O)N[C@@H](CCC(=O)O)C(N)=O [Compound 3j] (Ac-Ala-Arg-Glu-NH2)

Ki (WDR5; read-out: Ki ± SD, binding affinity to WDR5, FP-based competitive binding): < 0.001 µM
SMILES: CCC(CC)(NC(=O)C(C)C)C(=O)N[C@@H](CCCNC(=N)N)C(=O)NC1(C(=O)NC(c2ccc(Cl)cc2)c2ccc(Cl)cc2)CCCC1 [MM-103]

Further lines, the compound ahead of its results:

SMILES: CC(=O)N[C@@H](CO)C(=O)N[C@@H](CCCNC(=N)N)C(=O)N[C@@H](C)C(N)=O [Compound 1i] (Ac-Ser-Arg-Ala-NH2)
decrease in binding affinity to WDR5 (times) compared to ARA (Ac-ARA-NH2) (WDR5): 5
weakening of binding to WDR5 (times) compared to Val and Abu at Ala1 (WDR5): approximately 10

SMILES: CC(=O)N[C@H](C(=O)N[C@@H](CCCNC(=N)N)C(=O)N[C@@H](C)C(N)=O)C(C)C [Compound 1c] (Ac-Val-Arg-Ala-NH2)
improvement in binding affinity to WDR5 (times more potent) compared to ARA (Ac-ARA-NH2) (WDR5): 2

SMILES: CC(=O)N[C@@H](CS)C(=O)N[C@@H](CCCNC(=N)N)C(=O)N[C@@H](C)C(N)=O [Compound 1d] (Ac-Cys-Arg-Ala-NH2)
decrease in binding affinity to WDR5 (times) compared to ARA (Ac-ARA-NH2) (WDR5): 3

SMILES: CC(=O)N[C@@H](Cc1ccccc1)C(=O)N[C@@H](CCCNC(=N)N)C(=O)N[C@@H](C)C(N)=O [Compound 1h] (Ac-Phe-Arg-Ala-NH2)
inhibition of MLL1 HMT activity, result in words [1]: fail to inhibit the MLL1 HMT activity
decrease in binding affinity to WDR5 (times) compared to ARA (Ac-ARA-NH2) (WDR5): 3–6

SMILES: CC(=O)NCC(=O)N[C@@H](CCCNC(=N)N)C(=O)N[C@@H](C)C(N)=O [Compound 1a] (Ac-Gly-Arg-Ala-NH2)
inhibition of MLL1 HMT activity, result in words [1]: fail to inhibit the MLL1 HMT activity
decrease in binding affinity to WDR5 (times) compared to ARA (Ac-ARA-NH2) (WDR5): > 100

SMILES: CC(=O)N[C@H](C(=O)N[C@@H](CCCNC(=N)N)C(=O)N[C@@H](C)C(N)=O)[C@@H](C)O [Compound 1j] (Ac-Thr-Arg-Ala-NH2)
decrease in binding affinity to WDR5 (times) compared to ARA (Ac-ARA-NH2) (WDR5): 5
weakening of binding to WDR5 (times) compared to Val and Abu at Ala1 (WDR5): approximately 10

SMILES: CC(=O)N[C@@H](C)C(=O)N[C@@H](CCCCN)C(=O)N[C@@H](C)C(N)=O [Compound 2c] (Ac-Ala-Lys-Ala-NH2)
IC50 (WDR5): > 300 µM
Ki (WDR5): > 65 µM
binding to WDR5, result in words (WDR5; FP-based competitive binding): inactive

SMILES: CCC(CC)(NC(=O)C(C)C)C(=O)N[C@@H](CCCN=C(N)N)C(=O)NC1(C(=O)NC(c2ccc(F)cc2)c2ccc(F)cc2)CCCC1 [MM-102]
effect on expression of GAPDH, in words (GAPDH): did not affect the expression of GAPDH
reduction in HoxA9 gene expression compared with Mock (HoxA9; 25 μM): Approximately 50%
reduction in HoxA9 gene expression compared with Mock (HoxA9; 50 μM): ~70%
cell growth inhibition, in words (KOPN8 cells; KOPN8, 75 μM): completely inhibits cell growth
IC50 (KOPN8 cells; read-out: cell growth inhibition IC50, KOPN8 (MLL1-ENL)): 25 µM
cells undergoing cell death (K562 cells [2]): < 10%
effect on cell growth, in words (K562 cells [3]; K562 (BCR-ABL, no MLL1 fusion), up to 50 μM): no effect
effect on cell growth, in words (K562 cells [3]; K562, 75 μM): minimal effect
decrease in Meis-1 expression (Meis-1): 40%
improvement in binding affinity to WDR5 (times more potent) compared to ARA (Ac-ARA-NH2) (WDR5): > 200
cells undergoing cell death (MV4;11 cells [4]): > 75%
cell growth inhibition, in words (MV4;11 cells [5]; MV4;11, 75 μM): completely inhibits cell growth
IC50 (MV4;11 cells [5]; read-out: cell growth inhibition IC50, MV4;11 (MLL1-AF4)): 25 µM

SMILES: CC(=O)N[C@@H](C)C(=O)N[C@@H](CCCNC(=N)N)C(=O)N[C@@H](C)C(N)=O [ARA, Ac-ARA-NH2] (Ac-Ala-Arg-Ala-NH2)
IC50 [1]: 141 ± 52 µM

SMILES: CC(=O)N[C@@H](C)C(=O)N[C@@H](CCCNC(N)=O)C(=O)N[C@@H](C)C(N)=O [Compound 2d]
inhibition of MLL1 HMT activity, result in words [1]: fail to inhibit the MLL1 HMT activity
binding to WDR5, result in words (WDR5; FP-based competitive binding): fails to bind to WDR5

SMILES: CC(=O)N[C@@H](Cc1c[nH]cn1)C(=O)N[C@@H](CCCNC(=N)N)C(=O)N[C@@H](C)C(N)=O [Compound 1g] (Ac-His-Arg-Ala-NH2)
decrease in binding affinity to WDR5 (times) compared to ARA (Ac-ARA-NH2) (WDR5): 3–6

SMILES: CC(=O)N[C@@H](C)C(=O)N[C@@H](CCCN)C(=O)N[C@@H](C)C(N)=O [Compound 2b]
IC50 (WDR5): > 300 µM
Ki (WDR5): > 65 µM
binding to WDR5, result in words (WDR5; FP-based competitive binding): complete loss of binding

SMILES: CCCC[C@H](NC(=O)[C@H](C)NC(C)=O)C(=O)N[C@@H](C)C(N)=O [Compound 2a]
IC50 (WDR5): > 300 µM
Ki (WDR5): > 65 µM
binding to WDR5, result in words (WDR5; FP-based competitive binding): complete loss of binding

SMILES: CC[C@H](NC(C)=O)C(=O)N[C@@H](CCCNC(=N)N)C(=O)N[C@@H](C)C(N)=O [Compound 1b]
improvement in binding affinity to WDR5 (times more potent) compared to ARA (Ac-ARA-NH2) (WDR5): 2

— article PMC5180416 (Journal of the American Chemical Society, 2012)
